The EternaBench riboswitch data

System: MS2 coat protein
Assay: apparent Kd, MS2 coat protein; higher = weaker binding; RNA-MaP array; tryptophan 2.4 mM where present
Procedure, shortened: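 Green signal was scaled to red-channel RNA signal and control-cluster median Fmax, and the apparent Kd was taken as the median of filtered per-cluster binding-curve fits. The binding series used SNAP-549-labelled MS2 coat protein from 0.7 or 1.5 nM, doubling to 3 µM, on designs transcribed by stalled E. coli RNA polymerase on Illumina sequencing-chip clusters. Each series ran without and then with constant ligand in 100 mM Tris-HCl pH 7.5, 80 mM KCl, 4 mM MgCl2, BSA, DTT, yeast tRNA and Tween-20.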

[1] = designed as: OFF switch for tryptophan, no ligand
[2] = ligand present: tryptophan, designed as: OFF switch for tryptophan
[3] = designed as: ON switch for tryptophan, no ligand
[4] = ligand present: tryptophan, designed as: ON switch for tryptophan

| Sequence | apparent Kd [1] | apparent Kd [2] | apparent Kd [3] | apparent Kd [4] |
| --- | --- | --- | --- | --- |
| AAACUUCGCAUAGGAAAACUAUGUGAAGAUCGAGGACCGGUACGGCCGCCACUCGUCCUCAACAUGAGGAUCACCCAUGUAAUAA | 21.1 nM | 30 nM | – | – |
| AACAUACAGUUUUAGGUGGAUAUAAGGCGGCGAGGACCGGUACGGCCGCCACUCGCGUACAUGAGGAUCACCCAUGUCUGAAGCU | – | – | 60.3 nM | 46.5 nM |
| AACAUGAGGAUCACCCAUGUCCUCGUGUACCGAGGACCGGUACGGCCGCCACUCGGUUCUCGCGAGGAUGGUCAAAGACUAUCCA | – | – | 417 nM | 470 nM |
| AAUAAGAUCCUCAUGUGAGUCGUACCAUAACGAGGACCGGUACGGCCGCCACUCGAACAUGAGGAUCACCCAUGUAGGUACGACA | – | – | 118 nM | 176 nM |
| AAUAAUAGGUGAUCUUGAGUCGUACCGUAACGAGGACCGGUACGGCCGCCACUCGAACAUGAGGAUCACCCAUGUAUGUAUGAUA | – | – | 90 nM | 117 nM |
| AAUACAGUGUCGGCCGCCACUGAAACAUGACAUGAGACAUGAGGAUCACCCAUGUACAUAAUAAACAGGACCGGGACCCAUGUAU | – | – | 37.9 nM | 15.5 nM |
| AAUUAUCAGUCGGCCGCCACUGACACAUGAGGAUCACCCAUGUAACAUGGGUAAAAUUAACUGAACAGGACCGGGACAAAGGCUA | 378 nM | 499 nM | – | – |
| AAUUCAAUUUUCUUGAUGUAUUAUAUAUUUCGAGGACCGGUACGGCCGCCACUCGUUAAUUACAUGAGGAUCACCCAUGUUAGCU | 16.8 nM | 14 nM | – | – |
| ACACAAUACAUGAGGAUCACCCAUGUAAAACGAGGACCGGUACGGCCGCCACUCGAAUACAGGAAACCUCGGAAUAUUAAGUGAA | 51.8 nM | 38 nM | – | – |
| AGACUGUAAAGUCUACCGGUCAACAAUAAUCGAGGACCGGUACGGCCGCCACUCGAUGUGAUAUACACAUGAGGAUCACCCAUGU | – | – | 16.2 nM | 15.5 nM |
| AGAGCAUUGACGGCCGCCACUUAUGUCACAUGAGGAUCACCCAUGUGAUGGGUGAUAGCCCGGUUGAGGACCGGGUCAAUGCUCA | – | – | 12.7 nM | 17.9 nM |
| AGAUUCGACACGGCCGCCACUCGUGACAGAUUUCGCAGUGGUCAACAUGAGGAUCACCCAUGUCUGAGGACCGGGUGUUGAGUCU | 33.5 nM | 474 nM | – | – |
| AGGUACGAAAACGUGGGUGAGUCGUACCAACGAGGACCGGUACGGCCGCCACUCGAAUAAACAUGAGGAUCACCCAUGUAAUAAU | – | – | 42.4 nM | 107 nM |
| AGUUUAGACACGGCCGCCACUCGUGACAGAUUUCGCAGUGGUCUACAUGAGGAUCACCCAUGUCUGAGGACCGGGUGUUGAGUUU | 144 nM | 433 nM | – | – |
| AUAAAUAAUAAAUAAGAUAAAAUGGGUGAACGAGGACCGGUACGGCCGCCACUCGGACAUGAGGAUCACCCAUGUCCAUGUGAAA | 20.2 nM | 27.6 nM | – | – |
| AUAAAUGGGUUAAUUAGUUUUAGGUCCAGUCGAGGACCGGUACGGCCGCCACUCGUCCCAAGUUACAUGAGGAUCACCCAUGUUA | 46.6 nM | 67.5 nM | – | – |
| AUAAUAAUGUCGGCCGCCACUAUAAACAUGAGGAACAUGAGGAUCACCCAUGUAUGAGGAUCACCUAGGACCGGGACUAAUAUUA | 47.6 nM | 43.3 nM | – | – |
| AUACAUGAGGAUCACCCAUGUCCUCGUGAUCGAGGACCGGUACGGCCGCCACUCGGUCCUCGCGAGGAGGAGUCAAAGACUCCUA | – | – | 178 nM | 128 nM |
| AUCAUAAUAGCCUCGUGUAAUUAAAUGGAACGAGGACCGGUACGGCCGCCACUCGAUAUAAACAUGAGGAUCACCCAUGUAAGCA | 65.5 nM | 58.3 nM | – | – |
| AUCUUUGACGAUCUGGGAAAACCAGAUCGGCGAGGACCGGUACGGCCGCCACUCGUGUAUAAUAUACAUGAGGAUCACCCAUGUA | – | – | 40.4 nM | 29.6 nM |
| AUGGUAAGAACAUGAGGAUCACCCAUGUGACGAGGACCGGUACGGCCGCCACUCGUACCUUAGUCGUCGAACAGAGGAUUCAUGU | – | – | 89.2 nM | 66 nM |
| CAAUAAGUACCGGUCCUCAGAUCCUCAUGACGAGGACCGGUACGGCCGCCACUCGAAACAUGAGGAUCACCCAUGUAAUAAUAAU | 23 nM | 28.4 nM | – | – |
| CACGAAAGAUCGGCCGCCACUAACCUGUGUGUACUAGCACAUGAGGAUCACCCAUGUUCUUGCGUUAGGACCGGGAUUGAGCGUG | 23 nM | 21.7 nM | – | – |
| CACGAAAGAUCGGCCGCCACUCAUGUUUCUUACAUGAGGAUCACCCAUGUAUUUUCUUUCUUUUAGAGGACCGGGAUCGAGCGUG | – | – | 40.8 nM | 18.4 nM |
| CCACUUUCUUUUAUCUUUCUUUCUUUGUUACGAGGACCGGUACGGCCGCCACUCGUGGUGUGUGGUACAUGAGGAUCACCCAUGU | – | – | 23.7 nM | 22.4 nM |
| CCAUGCAGGUCGGCCGCCACUACACACAUGAGGAUCACCCAUGUAGUUACUGGGUGAAGUGGCAGUAGGACCGGGACCUGCACAU | – | – | 311 nM | 729 nM |
